Measurements published in ChEMBL document CHEMBL1123086, “8-Substituted guanosine and 2'-deoxyguanosine derivatives as potential inducers of the differentiation of Friend erythroleukemia cells” (1985).

Columns and labels:
[1] = system: Friend leukemia cell line; test: Inhibitory activity against cellular replication in Friend erythroleukemia cells as growth inhibition.; format: functional; details: Mus musculus, read-out: ID50 (the source's name)
Outline: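 Exponentially growing parental Friend erythroleukemia cells at (7–8) × 10⁴ cells/mL in DMEM with 15% FBS under 10% CO₂. Incubated with graded 2.5-fold concentration steps. Cell number was counted on day 3 with a particle counter, and percent growth inhibition was calculated from log cell number.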

[2] = system: Friend erythroleukemia cells, HGPRT- (Mus musculus); test: Inhibitory activity against cellular replication in hypoxanthine-guanine phosphoribosyltransferase (HGPRT-) Friend murine erythroleukemia cells.; details: read-out: ID50 (the source's name)
[3] = system: Friend leukemia cell line; test: Inhibitory activity against cellular differentiation in Friend erythroleukemia cells as optimal concentration required for maximum activity.; format: functional, Mus musculus
Outline: (§1)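 Parental Friend murine erythroleukemia cells in exponential growth, seeded at (7–8) × 10⁴ cells/mL in Dulbecco's modified Eagle's MEM with 15% fetal bovine serum and 2 mM L-glutamine under 10% CO₂. Exposed to graded 2.5-fold concentration increases. On day 6, hemoglobin-containing cells staining blue with acidic 3,3',5,5'-tetramethylbenzidine peroxide were counted cytologically and reported as percent benzidine-positive cells.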

[4] = system: Friend leukemia cell line; test: Inhibitory activity against cellular differentiation in Friend erythroleukemia cells as percentage of benzidine - positive cells.; format: functional, Mus musculus; outline: as §1

## CS(=O)(=O)c1nc2c(O)nc(N)nc2n1C1O[C@H](CO)[C@@H](O)[C@H]1O (stereo partly specified)
[1]
  IC50: 5.4 mM
[2]
  IC50: 10 mM
[3]
  Optimal concentration: 5 mM
[4]
  Benzidine positive cells: 30%

## Nc1nc(O)c2nc(NO)n(C3O[C@H](CO)[C@@H](O)[C@H]3O)c2n1 (stereo partly specified)
[1]
  IC50: > 5 mM
[3]
  Optimal concentration: 6 mM
[4]
  Benzidine positive cells: 7%

## Nc1nc2c(nc(Br)n2[C@@H]2O[C@H](CO)[C@@H](O)[C@H]2O)c(=O)[nH]1
[1]
  IC50: 5.1 mM
[2]
  IC50: 5.1 mM
[3]
  Optimal concentration: 5 mM
[4]
  Benzidine positive cells: 6%

## Nc1nc2c([nH]c(=O)n2[C@H]2C[C@H](O)[C@@H](CO)O2)c(=O)[nH]1
[1]
  IC50: 0.39 mM
[2]
  IC50: 0.39 mM
[3]
  Optimal concentration: 0.2 mM
[4]
  Benzidine positive cells: 62%

## C[S+](C)[O-] [DIMETHYL SULFOXIDE]
[3]
  Optimal concentration: 200 mM
[4]
  Benzidine positive cells: 70%

## Nc1nc(O)c2nc(Br)n([C@H]3C[C@H](O)[C@@H](CO)O3)c2n1
[1]
  IC50: > 5 mM
[2]
  IC50: > 5 mM
[3]
  Optimal concentration: 7 mM
[4]
  Benzidine positive cells: 20%

## Nc1nc(O)c2nc(OCc3ccccc3)n(C3O[C@H](CO)[C@@H](O)[C@H]3O)c2n1 (stereo partly specified)
[1]
  IC50: > 8 mM
[2]
  IC50: > 8 mM
[3]
  Optimal concentration: 8 mM
[4]
  Benzidine positive cells: 4%

## CN(C)c1nc2c(=O)[nH]c(N)nc2n1[C@@H]1O[C@H](CO)[C@@H](O)[C@H]1O
[1]
  IC50: > 5 mM
[2]
  IC50: > 5 mM
[3]
  Optimal concentration: 5 mM
[4]
  Benzidine positive cells: 68%

## CSc1nc2c(O)nc(N)nc2n1C1O[C@H](CO)[C@@H](O)[C@H]1O (stereo partly specified)
[1]
  IC50: > 8 mM
[2]
  IC50: > 8 mM
[3]
  Optimal concentration: 5 mM
[4]
  Benzidine positive cells: 11%

## Nc1nc(O)c2ncn([C@H]3C[C@H](O)[C@@H](CO)O3)c2n1 [DEOXYGUANOSINE]
[1]
  IC50: 0.29 mM
[2]
  IC50: 0.49 mM
[4]
  Benzidine positive cells: 0%

## CNc1nc2c(=O)[nH]c(N)nc2n1[C@@H]1O[C@H](CO)[C@@H](O)[C@H]1O
[1]
  IC50: 2.9 mM
[2]
  IC50: 4.9 mM
[3]
  Optimal concentration: 1 mM
[4]
  Benzidine positive cells: 42%

## Nc1nc(O)c2nc(OCc3ccccc3)n([C@H]3C[C@H](O)[C@@H](CO)O3)c2n1
[1]
  IC50: > 5 mM
[2]
  IC50: > 5 mM
[3]
  Optimal concentration: 7 mM
[4]
  Benzidine positive cells: 7%

## COc1nc2c(O)nc(N)nc2n1C1O[C@H](CO)[C@@H](O)[C@H]1O (stereo partly specified)
[1]
  IC50: > 8 mM
[2]
  IC50: > 8 mM
[3]
  Optimal concentration: 8 mM
[4]
  Benzidine positive cells: 7%

## [N-]=[N+]=Nc1nc2c(O)nc(N)nc2n1C1O[C@H](CO)[C@@H](O)[C@H]1O (stereo partly specified)
[1]
  IC50: 3.6 mM
[2]
  IC50: 3.6 mM
[3]
  Optimal concentration: 2 mM
[4]
  Benzidine positive cells: 12%

## Nc1nc2c(nc(O)n2[C@@H]2O[C@H](CO)[C@@H](O)[C@H]2O)c(=O)[nH]1 [8-HYDROXYGUANOSINE]
[1]
  IC50: 8 mM
[2]
  IC50: 8 mM
[3]
  Optimal concentration: 5 mM
[4]
  Benzidine positive cells: 33%

## Nc1nc(O)c2nc(N)n([C@@H]3O[C@H](CO)[C@@H](O)[C@H]3O)c2n1
[1]
  IC50: 1.7 mM
[2]
  IC50: 1.7 mM
[3]
  Optimal concentration: 0.4 mM
[4]
  Benzidine positive cells: 34%

## COc1nc2c(O)nc(N)nc2n1[C@H]1C[C@H](O)[C@@H](CO)O1
[1]
  IC50: > 5 mM
[2]
  IC50: > 5 mM
[3]
  Optimal concentration: 5 mM
[4]
  Benzidine positive cells: 22%

## Nc1nc(O)c2nc(S)n([C@@H]3O[C@H](CO)[C@@H](O)[C@H]3O)c2n1
[1]
  IC50: 3.5 mM
[2]
  IC50: 3.5 mM
[3]
  Optimal concentration: 2 mM
[4]
  Benzidine positive cells: 4%

## Nc1nc2c(ncn2[C@@H]2O[C@H](CO)[C@@H](O)[C@H]2O)c(=O)[nH]1 [GUANOSINE]
[1]
  IC50: 1.2 mM
[2]
  IC50: 7.8 mM
[4]
  Benzidine positive cells: 0%
